One assay addresses T1, human arginase I (Homo sapiens, UniProt P05089).
T1 sequence (P05089 1-322): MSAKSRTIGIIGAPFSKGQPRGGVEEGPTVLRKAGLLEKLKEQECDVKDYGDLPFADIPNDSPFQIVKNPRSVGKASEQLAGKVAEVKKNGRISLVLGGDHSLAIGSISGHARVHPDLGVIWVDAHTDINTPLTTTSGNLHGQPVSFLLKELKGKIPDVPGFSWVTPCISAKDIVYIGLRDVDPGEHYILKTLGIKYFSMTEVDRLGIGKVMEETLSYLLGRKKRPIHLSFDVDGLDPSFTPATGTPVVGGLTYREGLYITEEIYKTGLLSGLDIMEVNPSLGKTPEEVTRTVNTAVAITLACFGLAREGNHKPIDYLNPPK
Briefly: Fixed-point kinetic assay with [14C-guanidino]-L-arginine. The assay is classed as biochemical. As to conditions: for mode of inhibition: from Lineweaver-Burk plots. In a few lines:
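Affinity derived from a replot of v0/vi (velocity without/with inhibitor) against inhibitor concentration. Mode of inhibition (competitive or noncompetitive) assigned from Lineweaver-Burk plots at several inhibitor concentrations.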

The subject of assay [1] is airways hyperresponsiveness in OVA/OVA Balb/C mice. The assay is classed as in vivo, mouse. The procedure, abridged: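 Female Balb/C mice (6–8 weeks) were sensitized i.p. with 25 μg OVA plus 1 mg aluminium hydroxide on days 0 and 7, then given nebulized 6% OVA in PBS, or PBS, 25 min/day on days 14–20. On day 21: ketamine/xylazine anaesthesia, intubation, FlexiVent ventilation.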

For assay [2] the test system is unchanged. The conditions noted are these: cited from earlier work.
The mark [3] stands for this setting: OVA/OVA mice, nebulized 80 μg/g.

The values that follow come from paper PMC2874077 (Journal of medicinal chemistry, 2010).

Molecules are shown by their SMILES. Entries after “also recorded” stand apart in the source; their conditions may differ. Like-named read-outs stand apart in the source and are kept apart here.

With `Nc1ncc[nH]1` [2-Aminoimidazole, reference compound], the mode of inhibition result at human arginase I was “noncompetitive”.
Regarding `Nc1ncc(CCCC(N)C(=O)O)[nH]1` (stereo not shown) [A4P, 2-amino-5-(2-aminoimidazol-4-yl)-pentanoic acid], on human arginase I (enzymological assay), the inhibitory activity result is reported as “lacks inhibitory activity”.
For `Nc1nccn1CCC[C@H](N)C(=O)O` [A1P, 2-(S)-amino-5-(2-aminoimidazol-1-yl)-pentanoic acid], the mode of inhibition entry on human arginase I is “competitive”. Also, in assay [1] (setting [3]), the “maximum resistance of the central airways (RN) following methacholine challenge” value is on record as “significantly attenuated; also recorded: notably decreased” and the “total resistance of the respiratory system (R) following methacholine challenge” value was “attenuated significantly”. In addition, the airways hyperresponsiveness result in assay [1] (murine model of allergic airways inflammation) is listed as “significantly attenuates; also recorded: significantly reduces”.
Take `Nc1ncc(C[C@H](N)C(=O)O)[nH]1` [2AH, L-2-aminohistidine]: on human arginase I, the mode of inhibition result is given as “noncompetitive”.
Regarding `N[C@@H](CSCCB(O)O)C(=O)O` [BEC, S-(2-boronoethyl)-L-cysteine], in assay [2] (murine models of allergic airways inflammation ref 8a), the airways hyperresponsiveness entry is given as “reduces”. In addition, the “maximum central airways responsiveness (RN max) to methacholine” value in assay [2] (same model, earlier study ref 8a) was “attenuates”.
For `Nc1ncc(CC[C@H](N)C(=O)O)[nH]1` [AHH, 2-aminohomohistidine], at human arginase I, the mode of inhibition entry is given as “competitive”.
